Screens (PubChem)
Runt-SMMHC FRET: inhibitors of human RUNX1 Runt domain binding to CBFb-SMMHC. AID 1434. 220,000 compounds, 0.74% hits. Q01196+Q13951. Cerulean-Runt/Venus-CBFb-SMMHC FRET ratio 530/480, 1 h. inhibition, % at 20 µM;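 active = mean inhibition across duplicate retests at 20 µM reaching about 50%, limit read from the data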;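 note: 0% = DMSO wells and 100% = wells with excess untagged CBFb-SMMHC; inhibitors lower the FRET ratio by blocking Runt binding to CBFb-SMMHC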
Target sequence (Q01196 whole entry, looked up, the tested form may be a part): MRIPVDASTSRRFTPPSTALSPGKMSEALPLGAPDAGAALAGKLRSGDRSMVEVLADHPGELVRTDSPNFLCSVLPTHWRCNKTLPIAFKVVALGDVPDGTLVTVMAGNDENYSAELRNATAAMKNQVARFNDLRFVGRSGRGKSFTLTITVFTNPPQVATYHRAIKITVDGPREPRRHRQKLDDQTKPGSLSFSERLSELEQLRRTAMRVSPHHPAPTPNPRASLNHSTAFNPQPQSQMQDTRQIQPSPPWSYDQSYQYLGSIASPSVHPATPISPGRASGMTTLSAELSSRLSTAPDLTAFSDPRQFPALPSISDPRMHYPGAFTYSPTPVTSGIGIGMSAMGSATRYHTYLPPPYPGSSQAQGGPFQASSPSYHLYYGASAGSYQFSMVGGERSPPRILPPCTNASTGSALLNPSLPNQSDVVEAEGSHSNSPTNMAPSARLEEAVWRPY
Target sequence (Q13951 whole entry, looked up, the tested form may be a part): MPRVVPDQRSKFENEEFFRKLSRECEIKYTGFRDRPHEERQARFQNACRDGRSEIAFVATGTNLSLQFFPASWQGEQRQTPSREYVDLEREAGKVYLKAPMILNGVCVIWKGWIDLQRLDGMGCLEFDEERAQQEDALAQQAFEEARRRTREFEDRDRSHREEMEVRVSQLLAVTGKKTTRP
Runt-CBFb FRET: blocks binding of human RUNX1 Runt domain to CBFb; Q01196+Q13951; Cerulean-Runt/Venus-CBFb FRET ratio 530/480, 1 h; inhibition, % at 20 µM; 220,000 compounds, 0.46% hits; AID 1496;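 active = inhibition over about 50% at 20 µM in the single-dose screen, limit read from the data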;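 note: 0% = DMSO wells and 100% = excess unlabeled CBFb competitor control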
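Assay system: Cerulean-tagged RUNX1 Runt domain (FRET donor) fusion protein / Amount: 100 nM each of Venus-CBFb and Cerulean-Runt domain / Medium: Tris buffer pH 7.5 with salts and BSA / Also added: Venus-CBFb 100 nM / Schedule: 1 h complex formation plus 1 h compound treatment, room temperature / Signal: FRET fluorescence / Read-out: loss of energy transfer signal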
RanGTP-Impb inh: disruptors of Ran-importin-beta complex formation – biochemical, FRET, CFP-Ran, YFP-importin-beta, homogeneous, primary screen; cell-free CFP-Ran/YFP-importin-beta FRET ratio; inhibition, % (test concentration not listed); 300,000 compounds, 1.1% hits; AID 2216;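 active = more than half of the replicate wells show a fall in the fluorescence ratio signal beyond about 16%, limit read from the data, passing the limit was not always enough; inconclusive = exactly half of the replicate wells pass the set limit; inactive = fewer than half of replicates pass the limit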;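 note: 0% = DMSO wells and 100% = Ran loaded with GDP instead of GTP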
FAS-TE inh: blocks the thioesterase domain of human fatty acid synthase; 360,000 compounds, 0.67% hits; P49327; recombinant FAS-TE, OMFH fluorogenic substrate, fluorescence endpoint; inhibition, % at 15 µM;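 active = compounds whose normalised, plate-corrected inhibition of enzyme fluorescence in the single-dose primary screen is 50% or more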;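 note: 0% = DMSO with enzyme and 100% = substrate without enzyme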
m-calpain inh: blocks pig calpain II enzyme activity | purified calpain II, fluorogenic peptide substrate, 30 min | inhibition, % at 16 µM | 220,000 compounds, 0.37% hits | AID 1236;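 active = inhibition above about 50%, limit read from the data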
FAS-TE inh conf: FAS thioesterase (human) inhibition, confirmation. shares compounds with FAS-TE inh. recombinant FAS-TE, OMFH fluorogenic substrate, fluorescence. inhibition, % at 15 µM. 2,300 compounds, 45% hits;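 active = compounds inhibiting the enzyme by at least 50% at 15 µM in any one of the replicates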;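 note: 0% = enzyme with DMSO only and 100% = wells lacking enzyme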
* marks the source's active call; other numbers are inactive results; i = inactive; ? = inconclusive; nt = no result given. Only some compounds are listed: those with a hit (about 2.1% of all), similar ones and a draw of the others.

SMILES	Runt-SMMHC FRET	Runt-CBFb FRET	RanGTP-Impb inh	FAS-TE inh	m-calpain inh	FAS-TE inh conf
Cc1ccc(S(=O)(=O)Nc2ccc3c(c2)C(=O)N([C@H](C)CO)C[C@H](C)[C@H](CN(C)C(=O)Nc2cccc4ccccc24)OCCCC[C@@H](C)O3)cc1	nt	nt	nt	61*	nt	5
C[C@@]12C(=O)N(c3ccc(Br)cc3)C(=O)N1[C@@H]1c3ccccc3OC[C@@H]1[C@H]2c1ccccc1	nt	nt	nt	61*	nt	24
C/C(=N\NS(=O)(=O)c1ccc(Cl)c([N+](=O)[O-])c1)c1cc2ccccc2o1	5	15	?	54*	-20	59*
COc1ccc(NC(=O)c2oc3ccccc3c2C)cn1	nt	nt	8	1	nt	nt
Cc1cc(C)c(C#N)c(SCC(O)COc2ccc(Br)cc2)n1 (stereo unspecified)	nt	nt	1	63*	nt	18
O=C(CN(c1ccc(Cl)cc1)S(=O)(=O)c1ccccc1)N/N=C/c1ccco1	0	5	1	58*	-34	41*
CNC(=O)/C(C#N)=C/c1c(N2CCCCCC2)nc2c(C)cccn2c1=O	nt	nt	3	8	nt	nt
COCCSc1nc(N)c(NC(=O)c2ccco2)c(=O)[nH]1	nt	nt	-4	-5	nt	nt
CCc1ccc(S(=O)(=O)ON2C(=O)c3ccccc3C2=O)cc1	2	0	8	81*	-35	72*
O=C(Nc1ccccc1C(=O)O)c1cc(S(=O)(=O)N2CCOCC2)c(Br)s1	nt	nt	0	-5	nt	nt
O=C(C[C@H]1C[C@H](C(=O)N2CCOCC2)[C@@]2(CCC3CCCC3)c3[nH]c4cc(-c5ccco5)ccc4c3CCN2C1=O)NCCN1CCOCC1	nt	nt	nt	69*	nt	80*
O=C(CNc1cc(S(=O)(=O)N2CCCC2)ccc1OCC(F)(F)F)Nc1cccc(C(F)(F)F)c1	1	-8	2	64*	22	18
CCN(CC)C1CCN(C(=O)c2ccc3nc(Cc4ccc(OC)cc4)oc3c2)C1 (stereo unspecified)	nt	nt	?	-4	nt	nt
CCCCc1nc2ccccc2c(=O)n1NC(=O)c1c(O)c2c(n(CC(C)C)c1=O)CCCC2	-3	-7	-1	27	-234	nt
CC1(c2ccccc2)CC(C)(C)N2C(=O)/C(=C3\SC(=S)NC3=O)c3cccc1c32 (stereo unspecified)	-9	-3	9	78*	32	10
O=C(COC(=O)c1cc([N+](=O)[O-])ccc1N1CCOCC1)Nc1ncc(Cl)cc1Cl	nt	nt	0	54*	nt	71*
Cc1ccc(-n2[nH]c(C)c(/C=N/Nc3ccc([N+](=O)[O-])cc3[N+](=O)[O-])c2=O)cc1	-7	-9	6	55*	19	55*
C=CCC[C@@H](Cc1ccc(F)cc1)C(=O)OC[C@H](Cc1c[nH]c2ccccc12)NC(=O)[C@H](CC=C)CC(=O)NCCO	nt	nt	nt	57*	nt	68*
COc1ccc(C2CC(c3ccccc3)=NN2c2ccc(S(N)(=O)=O)cc2)cc1OC (stereo unspecified)	24	2	-2	20	i	nt
Cc1ccc(CNC(=O)CN2C(=O)c3ccccc3S2(=O)=O)cc1	nt	nt	-2	-7	nt	nt
Cc1ccc([N+](=O)[O-])cc1NC(=O)CCCOc1ccccc1	-5	-1	-4	68*	17	32*
COc1ccc(CN2CCN(C(=O)c3ccco3)CC2)c(OC)c1OC	nt	nt	-1	-4	nt	nt
O=[N+]([O-])c1c(Nc2ccccc2O)ccc2nonc12	0	nt	?	2	-11	nt
CCOC1=C2[C@H](c3ccccc3)N(S(=O)(=O)c3ccc(C)cc3)C(C(C)(C)C)[C@H]2C(C#N)(C#N)C(C#N)(C#N)C1 (stereo partly specified)	nt	nt	nt	78*	nt	12
C[C@@]12C(=O)Nc3ccc(Cl)cc3C(=O)N1[C@H]1c3cc(Br)ccc3OC[C@@H]1[C@@H]2c1ccccc1	nt	nt	nt	91*	nt	33
SMILES	Runt-SMMHC FRET	Runt-CBFb FRET	RanGTP-Impb inh	FAS-TE inh	m-calpain inh	FAS-TE inh conf
CCOC(=O)NNC(=S)Nc1c(C)n(C)n(-c2ccccc2)c1=O	4	0	0	-3	0	nt
COc1ccccc1-c1noc(CCCC(=O)NC2CCCCC2)n1	nt	nt	-2	-3	nt	nt
CCCCNC(=S)Nc1cc([N+](=O)[O-])ccc1C	2	-4	4	51*	3	37*
CC1CCN(C(=O)COC(=O)c2cc([N+](=O)[O-])ccc2N2CCOCC2)CC1	nt	nt	nt	71*	nt	82*
C=C[C@@H]1c2cc(C)ccc2N(S(=O)(=O)c2ccc(C)cc2)[C@H](c2ccc(OC(C)=O)cc2)C1(C#N)C#N	nt	nt	nt	52*	nt	24
COc1cc(/C=C(\C#N)c2nc3ccc(C)cc3[nH]2)c([N+](=O)[O-])cc1OC	46	26	5	2	12	nt
CNc1cc(C)c(C#N)c2nc3ccccc3n12	nt	nt	8	2	nt	nt
Cc1ccc(CC2C(=O)N(c3cc(C)ccc3C)C(=O)C2C)cc1 (stereo unspecified)	nt	nt	-3	17	nt	nt
Cc1ccc(S(=O)(=O)N(C(=O)c2ccncc2)c2ccc(OC(=O)c3ccncc3)c3ccccc23)cc1	32	37	0	57*	10	5
CCOC(=O)c1c(/N=C/c2ccccc2O)sc2c1CCC2	40	21	-1	11	17	nt
CCN(CC)CCNC(C(=O)Nc1cccc(C(C)=O)c1)c1ccccc1 (stereo unspecified)	6	1	2	-19	-32	nt
O=C(Nc1ccccc1C(=O)Nc1nnc(C(F)(F)F)s1)c1ccccc1	0	-2	-1	53*	33	46*
O=C(COC(=O)c1cc([N+](=O)[O-])ccc1N1CCOCC1)Nc1cc(F)ccc1F	nt	nt	-5	85*	nt	51*
CN(c1ccccc1)S(=O)(=O)c1ccc(NC(=O)c2ccccc2)cc1	2	0	-2	15	20	nt
COc1ccc(-c2cc3nc(C)cc(NCCO)n3n2)cc1	4	-3	1	-1	-67	nt
